# PMC5458759 (Genes & Development, 2017)
# pKd: −log10 of the molar value.
# Experiments:
# [1] = tested on: ER^LRR; test: Gel filtration assay with ER^LRR; assay type: binding, Arabidopsis; details: 10 mM Bis-Tris pH 6.0, 100 mM NaCl; incubated 30 min at 4°C
# Method in brief: (§1)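 LRR ectodomains were expressed in High Five insect cells by baculovirus at 22°C; for complexes, the ERf and TMM viruses were added together. Protein was purified from the supernatant by Ni-NTA and then size exclusion. Receptor and EPF-family peptide were mixed, held 30 min at 4°C, then run on Superdex 200 in 10 mM Bis-Tris pH 6.0, 100 mM NaCl. Fractions were analysed by SDS-PAGE with Coomassie staining.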
# [2] = tested on: ERL1^LRR; test: Gel filtration assay with ERL1^LRR; assay type: binding, Arabidopsis; details: 10 mM Bis-Tris pH 6.0, 100 mM NaCl; incubated 30 min at 4°C
# Method in brief: as §1
# [3] = tested on: ER^LRR–TMM^LRR complex; test: Gel filtration assay with ER^LRR–TMM^LRR complex; assay type: binding, Arabidopsis; details: 10 mM Bis-Tris pH 6.0, 100 mM NaCl; incubated 30 min at 4°C
# Method in brief: as §1
# [4] = tested on: ERL1^LRR–TMM^LRR complex; test: Gel filtration assay with ERL1^LRR–TMM^LRR complex; assay type: binding, Arabidopsis; details: 10 mM Bis-Tris pH 6.0, 100 mM NaCl; incubated 30 min at 4°C
# Method in brief: as §1
# [5] = tested on: ER^LRR; test: Pull-down assay with 6xHis-tagged ER^LRR; assay type: binding, Arabidopsis; details: Ni resin, SDS-PAGE, Coomassie blue; without TMM^LRR
# Method in brief: (§2)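 Purified C-terminal 6xHis-tagged receptor LRR, from High Five cells, was mixed with excess EPF-family peptide and Ni resin for 30 min on ice. The resin was washed four times in 25 mM Tris pH 8.0, 250 mM NaCl, 15 mM imidazole, then heated 5 min at 100°C in SDS loading buffer. Bound protein was detected by SDS-PAGE with Coomassie staining.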
# [6] = tested on: ERL1^LRR; test: Pull-down assay with 6xHis-tagged ERL1^LRR; assay type: binding, Arabidopsis; details: Ni resin, SDS-PAGE, Coomassie blue; without TMM^LRR
# Method in brief: as §2
# [7] = tested on: ERL2^LRR; test: Pull-down assay with 6xHis-tagged ERL2^LRR; assay type: binding, Arabidopsis; details: Ni resin, SDS-PAGE, Coomassie blue; without TMM^LRR
# Method in brief: as §2
# [8] = biological target: ERL1^LRR–TMM^LRR complex (Arabidopsis thaliana) (UniProt C0LGW6); test: ITC
Substance,interaction with ER^LRR alone in gel filtration [1],interaction with ERL1^LRR alone in gel filtration [2],interaction with ER^LRR–TMM^LRR in gel filtration (comigration) [3],interaction with ERL1^LRR–TMM^LRR in gel filtration (comigration) [4],interaction with ER^LRR in pull-down [5],interaction with ERL1^LRR in pull-down [6],interaction with ERL2^LRR in pull-down [7],pKd [8]
"EPF1: cysteine-rich EPF family peptide, residues 53–104, expressed in High Five insect cells (AGSRLPDCSHACGSCSPCRLVMVSFVCASVEEAETCPMAYKCMCNNKSYPVP)",no binding,no binding,strong interaction,strong interaction,–,–,–,–
"EPF2: cysteine-rich EPF family peptide, residues 69–120, expressed in insect cells (TGSSLPDCSYACGACSPCKRVMISFECSVAESCSVIYRCTCRGRYYHVPSRA)",no binding,no binding,strong interaction,strong interaction,none of the three ERf proteins displayed interaction,none of the three ERf proteins displayed interaction,none of the three ERf proteins displayed interaction,–
"EPFL4–EPF1, swapped EPFL4 mutant with the apical loop region of EPF1 (peptide)",–,–,–,–,–,–,–,6.38
"EPFL6: EPF family growth regulatory peptide, residues 106–156 (LGSSPPRCSSKCGRCTPCKPVHVPVPPGTPVTAEYYPEAWRCKCGNKLYMP)",–,–,–,–,sufficient for interaction,sufficient for interaction,sufficient for interaction,–
